Experiment [1] in a line: Inhibition of bovine brain tubulin polymerization preincubated for 15 mins followed by GTP addition measured for 20 mins by turbidometric analysis. More on the design: species or system Bos taurus.
For experiment [2], the target named is T1, Tubulin (Homo sapiens) (UniProt P68371+Q9H4B7+P0DPH7+P68366+Q13509+Q71U36+P04350+Q3ZCM7+P07437+P68363+Q9BQE3+Q6PEY2+Q13885+Q9BVA1+Q9BUF5). The experiment can be described thus: Displacement of [3H]-colchicine from tubulin (unknown origin) at 5 uM after 10 mins relative to control. Format: protein-complex assay.
The nature of experiment [3]: Cytotoxicity against mouse FM3A/0 cells assessed as growth inhibition after 48 hrs by coulter counting analysis. It counts as functional, cell-based. The settings on record: FM3A/0, 48 h.
Experiment [4] in a line: Cytotoxicity against human Molt4/C8 cells assessed as growth inhibition after 48 hrs by coulter counting analysis. Format: functional, cell-based. The settings on record: MOLT-4, 48 h. The procedure, abridged:
(§1)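 Cells suspended at (3−5) × 10⁵ cells/mL and mixed 1:1 with compound dilutions. Incubated 48 h at 37 °C, counted with a Coulter counter. IC₅₀ = concentration inhibiting proliferation by 50%. Mean of at least three independent experiments.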

A further experiment has as its system HeLa. The experiment can be described thus: Cytotoxicity against human HeLa cells assessed as growth inhibition after 48 hrs by coulter counting analysis. It counts as functional, cell-based.
The nature of experiment [5]: Cytotoxicity against human CEM/0 cells assessed as growth inhibition after 48 hrs by coulter counting analysis. Conditions: CCRF-CEM. Format: functional, cell-based.
The next experiment has as its system L1210. The experiment can be described thus: Cytotoxicity against mouse L1210 cells assessed as growth inhibition after 48 hrs by coulter counting analysis. It counts as functional, cell-based. Conditions: L1210, 48 h. An outline of the steps: as §1
In experiment [6] the test system is MNNG-HOS. The experiment can be described thus: Antitumor activity against human MNNG-HOS cells xenografted in Balb/c-nu mouse assessed as tumor growth inhibition at 50 mg/kg, ip administered once every 3 days for 9 days measured on day 18 relative to vehicle-treated control. It counts as functional. The settings on record: HOS-TE85, ip, route intraperitoneal, read-out: TGI. The procedure, abridged: (§2)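 MNNG/HOS osteosarcoma cells grown to exponential phase, suspended in FBS-free MEM (10⁷ cells/mL), 0.1 mL injected into back hypodermis of nude mice. At ~100 mm³, 12 mice randomised to three groups (vehicle, CA-4P in isotonic saline, test in 5% DMSO/olive oil). 50 mg/kg ip at 0.01 mL/g on days 0, 3, 6, 9. Tumour volume and body weight tracked; tumours excised and weighed day 18; […].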

In experiment [7] the test system is MNNG-HOS. The experiment can be described thus: Antitumor activity against human MNNG-HOS cells xenografted in Balb/c-nu mouse assessed as reduction in tumor weight at 50 mg/kg, ip administered once every 3 days for 9 days measured after day 18. It counts as functional, organism-based. More on the design: dose 50 mg/kg. The settings on record: HOS-TE85. The procedure, abridged:
as §2

The target of experiment [8] is T1, Tubulin (Homo sapiens). The experiment can be described thus: Displacement of [3H]-colchicine from tubulin (unknown origin) at 1 uM after 10 mins relative to control. It counts as protein-complex assay.

The source made the active and inactive calls. No cut-off for these calls is given here.

The molecule `COc1cc(C(=O)c2sc3c(OC)cccc3c2N)cc(OC)c1OC` displayed an IC50 in [1] of 2100 nM. On Tubulin (Homo sapiens) [2], this molecule had an inhibition of 39%.
In the same order, the values of `COc1cc(C(=O)c2sc3ccccc3c2N)cc(OC)c1OC` are 4200 nM and 39%.
Consider `COc1cc(C(=O)c2sc3ccc(N)cc3c2C)cc(OC)c1OC`, for which the IC50 in [1] was 1300 nM; in [3] it was 200 nM; in experiment [4], 100 nM; with HeLa, 100 nM; in experiment [5], 72 nM; in the experiment with L1210 it was 8 nM. Moreover, at Tubulin (Homo sapiens) [2], the inhibition came out at 78%.
As to `COc1ccc(/C=C\c2cc(OC)c(OC)c(OC)c2)cc1OP(=O)(O)O` [FOSBRETABULIN DISODIUM], in the experiment on MNNG-HOS [6], the inhibition in vivo at 50 mg/kg was found to be 32%. The result in the experiment with MNNG-HOS [7] was Active.
On to `COc1cc2sc(C(=O)c3cc(OC)c(OC)c(OC)c3)c(C)c2cc1N`, for which the 50% inhibitory concentration (IC50) in experiment [1] turned out to be 680 nM; in [3], 17 nM; in experiment [4], 16 nM; in experiment [5] it was 19 nM; in the experiment on L1210 it was 19 nM. Also, the inhibition at Tubulin (Homo sapiens) [8] worked out at 83%; at Tubulin (Homo sapiens) [2], 95%.
For `COc1cc(C(=O)c2cc3cc(N(C)C)cc(OC)c3s2)cc(OC)c1OC`, the IC50 in experiment [3] worked out at 1100 nM; in [4] it was 980 nM; with HeLa it was 360 nM.
For the molecule `COc1ccc(C(=O)c2cc3cc(N)cc(OC)c3s2)cc1`, the half-inhibitory concentration (IC50) in experiment [3] is more than 10000 nM; in experiment [4], 6500 nM; in experiment [5] it was 6100 nM; in the experiment with L1210, more than 10000 nM.
`CNc1cc(OC)c2sc(C(=O)c3cc(OC)c(OC)c(OC)c3)cc2c1`: the IC50 in experiment [3] was 190 nM; in experiment [4] it was 74 nM; in the experiment with HeLa, 66 nM; in the experiment on L1210 it was 67 nM.
Taken in the same sequence, the figures for `COc1cc(C(=O)c2cc3cc(NC(=O)CI)ccc3s2)cc(OC)c1OC` were 2100 nM, 330 nM, 1500 nM and 1400 nM.
Regarding `COc1cc(C(=O)c2cc3cc(NC(=O)CBr)ccc3s2)cc(OC)c1OC`, the IC50 in experiment [3] amounted to 1700 nM; in experiment [4] it was 960 nM; in the experiment with HeLa, 1600 nM; in experiment [5], 260 nM; with L1210, 1400 nM.
In the same order, the values of `COc1ccc(C(=O)c2cc3cc(N)cc(OC)c3s2)cc1OC` are 2200 nM, 1700 nM, 1600 nM, 1400 nM and 1900 nM.
In the same order, the values of `COc1cc(C(=O)c2cc3cc(NC(=O)CI)cc(OC)c3s2)cc(OC)c1OC` are 370 nM, 330 nM, 200 nM, 310 nM and 410 nM.
In the same order, the values of `COc1cc(C(=O)c2cc3cc(NC(=O)CBr)cc(OC)c3s2)cc(OC)c1OC` are 250 nM, 360 nM, 220 nM, 340 nM and 420 nM.
For the molecule `COc1cc(C(=O)c2cc3cc(N)ccc3s2)cc(OC)c1OC`, the concentration for half-maximal inhibition (IC50) in experiment [1] is 3200 nM; in [3], 2.8 nM; in experiment [4], 18 nM; in the experiment with HeLa, 13 nM; in [5], 11 nM; with L1210, 0.78 nM. The molecule also yielded an inhibition on Tubulin (Homo sapiens) [2] of 65%.
On to `C=C(Br)C(=O)Nc1cc(OC)c2sc(C(=O)c3cc(OC)c(OC)c(OC)c3)cc2c1`, for which the IC50 was determined as 200 nM in experiment [3]; 280 nM in [4]; 760 nM in the experiment with HeLa; 260 nM in [5]; 96 nM in the experiment on L1210.
As for `COc1cc(C(=O)c2cc3cc(NC(=O)CCl)cc(OC)c3s2)cc(OC)c1OC`, the half-maximal inhibitory concentration (IC50) in [3] amounted to 200 nM; in experiment [4] it was 78 nM; in the experiment on HeLa it was 100 nM; in experiment [5] it was 72 nM.
As to `COc1cc(C(=O)c2sc3c(OC)cc(N)cc3c2C)cc(OC)c1OC`, the IC50 came out at 480 nM in [1]; 15 nM in [3]; 14 nM in [4]; 13 nM in the experiment on HeLa; 12 nM in the experiment with L1210. Further, the inhibition was 90% at Tubulin (Homo sapiens) [8] and 95% on Tubulin (Homo sapiens) [2].
Consider `COc1cc(C(=O)c2cc3cc(NC(C)=O)cc(OC)c3s2)cc(OC)c1OC`, for which the IC50 is 340 nM in experiment [3], 98 nM in experiment [4] and 69 nM with HeLa.
For `C=C(Br)C(=O)Nc1ccc2sc(C(=O)c3cc(OC)c(OC)c(OC)c3)cc2c1`, the concentration for half-maximal inhibition (IC50) turned out to be 170 nM in experiment [3]; 270 nM in experiment [4]; 700 nM in the experiment with HeLa; 140 nM in experiment [5]; 75 nM in the experiment on L1210.

The record behind these values is ChEMBL document CHEMBL3098049, “Concise synthesis and biological evaluation of 2-Aroyl-5-amino benzo[b]thiophene derivatives as a novel class of potent antimitotic agents” (J Med Chem, 2013).
